Active and inactive are the calls of the source. No cut-off for these calls is given here. Where only a bound is given, the exact number is not on record here.

Consider 20 molecules from ChEMBL document CHEMBL1641587, “Indole-3-piperazinyl derivatives: novel chemical class of 5-HT(6) receptor antagonists” (Bioorg Med Chem Lett, 2011).

The target of data set [1] is T1, 5-hydroxytryptamine receptor 6 (Homo sapiens, UniProt P50406). In words: Displacement of [3H]LSD from human cloned 5HT6 receptor expressed in human HeLa cells by glass fiber filtration assay. The data set is classed as cell-based. In outline:
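Radioligand binding to human cloned 5-HT6 receptors stably expressed in HeLa cells. Ki values were determined.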
Background: Displacement assays read how much labelled ligand stays bound in the presence of the test substance.

The target of the next data set is Cytochrome P450 3A4 (Homo sapiens, UniProt P08684). In words: Inhibition of human CYP3A4. The data set is classed as ADME. The gist of the method: (§1)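 Isoform-selective assays using heterologously expressed human CYP2D6 or CYP3A4. IC50 is the mean of duplicate determinations.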
Data set [2] in a line: Selectivity ratio of IC50 for NET to IC50 for human recombinant 5HT6 receptor.
Data set [3] concerns Rattus norvegicus. In words: Cognitive enhancing effect in Wistar rat at 10 mg/kg, po by novel object recognition test. Also on record: dose 10 mg/kg. The data set is classed as functional, organism-based. In outline: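 Novel object recognition test in male Wistar rats. Drug or vehicle (PEG 400 50% v/v, 1 mL/kg) was given p.o. 60 min before the test, n=6-9/group. Read-out was exploration time of the familiar versus the novel object, given as mean SEM and analysed by paired t test.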

Data set [4] in a line: Clearance in Wistar rat at 5 mg/kg, po. In kind it is ADME, organism-based. More on the design: dose 5 mg/kg, route oral. As to conditions: in vivo. The gist of the method: (§2)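 Fasted male Wistar rats received a 5 mg/kg dose orally or iv, with water for injection as vehicle for both routes. n = 3 per route. Plasma parameters were derived per route: AUC, Cmax, t1/2, Vz, clearance, and oral bioavailability (F).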

Data set [5] relates to Rattus norvegicus. In words: Apparent volume of distribution in Wistar rat at 5 mg/kg, po. As to conditions: in vivo. In kind it is ADME, organism-based. More on the design: dose 5 mg/kg, route oral. In outline: as §2
Data set [6] in a line: Oral bioavailability in Wistar rat at 5 mg/kg. As to conditions: in vivo. The data set is classed as ADME, organism-based. The gist of the method: as §2
A short description of data set [7]: Half life in Wistar rat at 5 mg/kg, iv. In kind it is ADME, organism-based. As to conditions: in vivo. More on the design: dose 5 mg/kg, route intravenous. The gist of the method:
as §2

Data set [8] in a line: Cmax in Wistar rat at 5 mg/kg, po. The data set is classed as ADME, organism-based. Also on record: dose 5 mg/kg, route oral. As to conditions: in vivo. The gist of the method:
as §2

Data set [9] can be described thus: Cmax in Wistar rat at 5 mg/kg, iv. In kind it is ADME, organism-based. Also on record: dose 5 mg/kg, route intravenous. The note with it: in vivo. In outline:
as §2

The nature of data set [10]: Apparent volume of distribution in Wistar rat at 5 mg/kg, iv. In kind it is ADME, organism-based. More on the design: dose 5 mg/kg, route intravenous. As to conditions: in vivo, read-out: Vz. In outline:
as §2

In data set [11] the target is T1, 5-hydroxytryptamine receptor 6. The data set can be described thus: Antagonist activity at human recombinant 5HT6 receptor expressed in CHO cells assessed as inhibition of 5-HT-stimulated cAMP accumulation by luminometry. The data set is classed as functional, cell-based. In outline:
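Non-radioactive cell-based functional assay in CHO cells expressing 5-HT6 receptor; antagonism read as inhibition of 5-HT-stimulated cAMP accumulation. IC50 and Kb values derived, each the mean of two experiments.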
(cAMP levels reflect the balance of adenylyl cyclase and phosphodiesterase activity.)

Data set [12] in a line: AUC in Wistar rat at 5 mg/kg, iv. The note with it: plasma. The data set is classed as ADME, organism-based. More on the design: dose 5 mg/kg, route intravenous. In outline:
as §2

Data set [13] can be described thus: Selectivity ratio of IC50 for SERT to IC50 for human recombinant 5HT6 receptor.
A short description of data set [14]: AUC in Wistar rat at 5 mg/kg, po. In kind it is ADME, organism-based. More on the design: dose 5 mg/kg, route oral. As to conditions: plasma. The gist of the method:
as §2

A short description of data set [15]: Selectivity ratio of IC50 for dopamine D2 receptor to IC50 for human recombinant 5HT6 receptor.
Data set [16] is described as follows: Metabolic stability in Wistar rat liver microsomes at 2.5 uM after 0.5 hrs. The data set is classed as ADME, Microsome. In outline:
(§3)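 Wistar rat or human liver microsomes were incubated with 2.5 µM compound for 0.5 h, and % metabolized was measured.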
In general terms: Liver microsomes are vesicles of endoplasmic reticulum, rich in cytochrome P450 enzymes.

Data set [17] is described as follows: Clearance in Wistar rat at 5 mg/kg, iv. The data set is classed as ADME, organism-based. Also on record: dose 5 mg/kg, route intravenous. As to conditions: in vivo. The gist of the method:
as §2

Data set [18] is described as follows: Selectivity ratio of IC50 for histamine H1 receptor to IC50 for human recombinant 5HT6 receptor.
The species entered for data set [19] is Rattus norvegicus. As to conditions: 10 mg/kg.
The target in the next data set is Cytochrome P450 2D6 (Homo sapiens, UniProt P10635). The data set can be described thus: Inhibition of human CYP2D6. In kind it is ADME. In outline: as §1
Data set [20] in a line: Metabolic stability in human liver microsomes at 2.5 uM after 0.5 hrs. In kind it is ADME, Microsome. In outline: as §3
A short description of data set [21]: Half life in Wistar rat at 5 mg/kg, po. More on the design: dose 5 mg/kg, route oral. In kind it is ADME, organism-based. As to conditions: in vivo. In outline: as §2

Cytochrome P450 3A4, sequence (P08684 whole entry, canonical isoform): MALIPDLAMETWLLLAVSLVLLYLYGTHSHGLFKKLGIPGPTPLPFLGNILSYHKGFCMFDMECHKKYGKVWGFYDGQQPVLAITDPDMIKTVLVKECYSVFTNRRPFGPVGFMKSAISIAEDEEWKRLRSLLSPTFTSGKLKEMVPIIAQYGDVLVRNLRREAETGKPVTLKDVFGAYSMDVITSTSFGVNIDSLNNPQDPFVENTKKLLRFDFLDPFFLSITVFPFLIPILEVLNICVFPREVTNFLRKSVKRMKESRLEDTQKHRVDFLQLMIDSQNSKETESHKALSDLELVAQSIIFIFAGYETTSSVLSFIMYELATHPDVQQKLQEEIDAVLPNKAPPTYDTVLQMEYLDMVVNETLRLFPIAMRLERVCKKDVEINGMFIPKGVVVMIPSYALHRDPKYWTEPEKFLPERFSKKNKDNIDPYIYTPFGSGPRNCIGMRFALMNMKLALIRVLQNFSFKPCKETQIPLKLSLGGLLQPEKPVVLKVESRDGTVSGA
T1 sequence (P50406 whole entry): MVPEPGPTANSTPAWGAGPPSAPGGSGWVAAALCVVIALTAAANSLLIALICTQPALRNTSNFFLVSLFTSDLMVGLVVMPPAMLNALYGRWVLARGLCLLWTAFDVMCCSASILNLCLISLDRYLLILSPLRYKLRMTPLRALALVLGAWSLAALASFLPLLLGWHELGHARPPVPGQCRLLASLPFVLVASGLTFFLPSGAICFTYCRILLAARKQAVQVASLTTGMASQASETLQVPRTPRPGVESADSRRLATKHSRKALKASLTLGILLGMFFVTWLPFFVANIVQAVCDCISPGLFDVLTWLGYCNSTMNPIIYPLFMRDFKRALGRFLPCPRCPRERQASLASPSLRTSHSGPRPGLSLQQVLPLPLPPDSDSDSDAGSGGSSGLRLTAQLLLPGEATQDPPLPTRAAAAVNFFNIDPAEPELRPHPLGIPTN
Cytochrome P450 2D6, sequence (P10635 whole entry): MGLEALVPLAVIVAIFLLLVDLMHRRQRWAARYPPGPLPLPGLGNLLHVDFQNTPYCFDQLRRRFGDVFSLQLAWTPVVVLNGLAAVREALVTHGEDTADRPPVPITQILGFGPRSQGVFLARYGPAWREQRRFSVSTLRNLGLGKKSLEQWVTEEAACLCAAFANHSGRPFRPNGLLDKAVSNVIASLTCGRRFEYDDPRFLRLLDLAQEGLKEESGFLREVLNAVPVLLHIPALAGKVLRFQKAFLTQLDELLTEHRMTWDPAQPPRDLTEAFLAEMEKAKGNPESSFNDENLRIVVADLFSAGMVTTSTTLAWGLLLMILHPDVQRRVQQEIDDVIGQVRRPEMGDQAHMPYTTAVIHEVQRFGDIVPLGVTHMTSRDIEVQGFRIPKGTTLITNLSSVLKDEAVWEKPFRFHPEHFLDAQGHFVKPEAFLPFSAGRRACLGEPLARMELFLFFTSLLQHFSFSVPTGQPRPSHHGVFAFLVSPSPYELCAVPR

Molecule `CN1CCN(c2cn(S(=O)(=O)c3cccc(Cl)c3)c3ccccc23)CC1` had a Ki in data set [1] of 10.8 nM.
Same read-out and setting: under `CC(C)c1ccc(S(=O)(=O)n2cc(N3CCN(C)CC3)c3cc(Br)ccc32)cc1` stands 23.2 nM; under `CCN1CCN(c2cn(S(=O)(=O)c3ccc(C(C)C)cc3)c3ccc(Br)cc23)CC1`, 30.1 nM; under `CCN1CCN(c2cn(S(=O)(=O)c3cc(OC)ccc3OC)c3cc(Cl)ccc23)CC1`, 63.5 nM.
Take `CN1CCN(c2cn(S(=O)(=O)c3ccccc3)c3ccccc23)CC1`: the Ki in data set [1] was 15.9 nM.
`CN1CCN(c2cn(S(=O)(=O)c3ccccc3Br)c3ccccc23)CC1`: the Ki in data set [1] was 15.2 nM.
On the same count and under the same terms, under `CCN1CCN(c2cn(S(=O)(=O)c3ccc(C(C)C)cc3)c3ccccc23)CC1` stands 8.6 nM; under `CCN1CCN(c2cn(S(=O)(=O)c3ccccc3Br)c3ccc(Cl)cc23)CC1`, 20.3 nM; under `CC(C)c1ccc(S(=O)(=O)n2cc(N3CCN(C)CC3)c3ccc(Cl)cc32)cc1`, 55.3 nM.
The same measure, in the same setting: under `CCN1CCN(c2cn(S(=O)(=O)c3ccc(C(C)C)cc3)c3ccc(Cl)cc23)CC1` stands 30.5 nM.
For `CC(C)c1ccc(S(=O)(=O)n2cc(N3CCN(C)CC3)c3ccccc32)cc1`, the IC50 against Cytochrome P450 3A4 was determined as 5540 nM; in data set [11], 310 nM; on Cytochrome P450 2D6, 39200 nM. Further, the Ratio IC50 in data set [2], in data set [13], in data set [15] and in data set [18] was over 50 throughout. The outcome in the data set with Rattus norvegicus [3] was Active. The same molecule had a CL/F in data set [4] of 2200 mL/min/kg. For the same molecule, the Vz in the data set with Rattus norvegicus [5] amounted to 436 L/kg. In data set [6], the bioavailability amounted to 8%. Moreover, the figures for the half-life in data set [7] and in data set [21] were 4.47 h and 2.35 h, respectively. For the same molecule, the results for the Cmax in data set [8] and in data set [9] were 40 ng/mL and 365 ng/mL, respectively. Also, the Vd in data set [10] is 51.8 L/kg. In addition, the Kb in data set [11] came to 0.53 nM. Moreover, the area under the curve (AUC) was found to be 674 ng·h/mL in data set [12] and 59 ng·h/mL in data set [14]. For the same molecule, the % metabolism at 0.5 h, 2.5 µM in [16] came out at 95%; in data set [20], 80%. The clearance in [17] is 133 mL/min/kg. The inhibition entry in the data set filed under Rattus norvegicus [19] was “Active”. The molecule further showed a Ki in data set [1] of 3.4 nM.
`CN1CCN(c2cn(S(=O)(=O)c3ccccc3Br)c3ccc(Br)cc23)CC1` registered a Ki in data set [1] of 10.2 nM.
As for `CCN1CCN(c2cn(S(=O)(=O)c3ccc(F)cc3)c3ccc(Cl)cc23)CC1`, the Ratio IC50 in data set [2], in [13], in data set [15] and in data set [18] was over 50 throughout. Further, the half-inhibitory concentration (IC50) in [11] stood at 1780 nM. Further, the Kb in data set [11] stood at 3.5 nM. The molecule also returned a Ki in [1] of 10.7 nM.
For `CCN1CCN(c2cn(S(=O)(=O)c3ccc(OC)cc3)c3cc(Cl)ccc23)CC1`, in data set [1], the Ki amounted to 82.3 nM.
Still for that read-out and setting: under `CCN1CCN(c2cn(S(=O)(=O)c3ccc(F)cc3)c3ccc(Br)cc23)CC1` stands 10.6 nM.
Turning to `CN1CCN(c2cn(S(=O)(=O)c3ccc(F)cc3)c3ccc(Br)cc23)CC1`, the values for the IC50 (against Cytochrome P450 3A4; in data set [11]; on Cytochrome P450 2D6) were 4610 nM, 322 nM and 28800 nM, respectively. Also, the Ratio IC50 in [2], in [13], in data set [15] and in data set [18] was over 50 each time. Besides, in data set [11], the Kb came out at 0.6 nM. Further, the % metabolism at 0.5 h, 2.5 µM stood at 99% in [16] and 96% in [20]. The same molecule showed an inhibitory constant (Ki) in data set [1] of 9.2 nM.
As to `CN1CCN(c2cn(S(=O)(=O)c3ccccc3Br)c3cc(Cl)ccc23)CC1`, in data set [1], the inhibition constant (Ki) is 30.2 nM.
Take `CN1CCN(c2cn(S(=O)(=O)c3cccc(Cl)c3)c3ccc(Br)cc23)CC1`: the Ratio IC50 in data set [2], in data set [13], in [15] and in [18] was over 50 throughout. The IC50 in [11] stood at 1530 nM. Moreover, the antagonist equilibrium constant (Kb) in [11] is 3 nM. In addition, the Ki in data set [1] is 7.8 nM.
Take `CN1CCN(c2cn(S(=O)(=O)c3ccc(F)cc3)c3ccccc23)CC1`: the IC50 was determined as 4770 nM against Cytochrome P450 3A4, 292 nM in [11] and 26400 nM against Cytochrome P450 2D6. The Ratio IC50 in data set [2], in data set [13], in data set [15] and in data set [18] was over 50 in each case. In addition, the Kb in data set [11] was determined as 0.5 nM. Moreover, the % metabolism at 0.5 h, 2.5 µM amounted to 99% in [16] and 85% in [20]. Further, in [1], the Ki turned out to be 11.8 nM.
Molecule `CCN1CCN(c2cn(S(=O)(=O)c3ccc4ccccc4c3)c3cc(Cl)ccc23)CC1` gave a Ki in data set [1] of 25.5 nM.

A word on the Ki: it is the equilibrium dissociation constant of an inhibitor or competing ligand from its target. Lower therefore signals higher affinity. Broadly, the IC50 is the concentration needed to halve the response being measured. As a reminder, the CL/F is clearance divided by bioavailability, as obtained after extravascular dosing. One may read the bioavailability as dose-corrected exposure relative to a reference, in per cent. High values mean good availability, low ones poor availability. The half-life is the time in which the quantity being followed falls by half. Lower therefore signals rapid decline. Usually Cmax stands for the highest concentration seen after dosing. In general, Kb refers to the equilibrium dissociation constant of an antagonist, usually derived from a functional assay. As usually defined, the AUC is concentration integrated over time. Higher therefore signals more exposure. The clearance is the volume of plasma or blood freed of the substance per unit of time. A higher clearance goes with a high capacity for elimination.
